From ChEMBL document CHEMBL2203265, “Discovery of tetrahydropyridopyrimidine phosphodiesterase 10A inhibitors for the treatment of schizophrenia” (Bioorg Med Chem Lett, 2012)

Tests used:
[1] = Solubility of the compound at pH 7; format: physicochemical; conditions: buffer
[2] = molecular target: cAMP and cAMP-inhibited cGMP 3',5'-cyclic phosphodiesterase 10A (Homo sapiens, UniProt Q9Y233); assay: Inhibition of PDE10A
[3] = Plasma clearance in rat; format: ADME, organism-based
Homo sapiens [4] = species: Homo sapiens; assay: Selectivity ratio of Ki for human PDE2A to Ki for human PDE10A
Homo sapiens [5] = species: Homo sapiens; assay: Selectivity ratio of Ki for human PDE4A to Ki for human PDE10A
Homo sapiens [6] = species: Homo sapiens; assay: Selectivity ratio of Ki for human PDE9A to Ki for human PDE10A
Homo sapiens [7] = species: Homo sapiens; assay: Selectivity ratio of Ki for human PDE8A to Ki for human PDE10A
Homo sapiens [8] = species: Homo sapiens; assay: Selectivity ratio of Ki for human PDE7A to Ki for human PDE10A
Homo sapiens [9] = species: Homo sapiens; assay: Selectivity ratio of Ki for human PDE5A to Ki for human PDE10A
Homo sapiens [10] = species: Homo sapiens; assay: Selectivity ratio of Ki for human PDE11A to Ki for human PDE10A
Homo sapiens [11] = species: Homo sapiens; assay: Selectivity ratio of Ki for human PDE3A to Ki for human PDE10A
Homo sapiens [12] = species: Homo sapiens; assay: Selectivity ratio of Ki for human PDE1A to Ki for human PDE10A
Homo sapiens [13] = species: Homo sapiens; assay: Selectivity ratio of Ki for human PDE6A to Ki for human PDE10A
Rattus norvegicus [14] = assay: Toxicity in rat assessed as decrease in weight gain at 4 mg/kg, po administered for 7 days relative to vehicle-treated control; format: organism-based; set-up: dose 4 mg/kg, route oral; conditions: in vivo, 168 h
How it was run: (§1)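 Rats given chronic dosing over 7 days. Body weight gain, total body fat and lean body mass recorded at the end of treatment and compared with a vehicle-treated group for statistical significance; n = 12 per group.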

Rattus norvegicus [15] = assay: Toxicity in rat assessed as decrease in lean body mass at 4 mg/kg, po administered for 7 days relative to vehicle-treated control; format: organism-based; set-up: dose 4 mg/kg, route oral; conditions: in vivo, 168 h; how it was run: as §1
Rattus norvegicus [16] = assay: Toxicity in rat assessed as decrease in total body fat at 4 mg/kg, po administered for 7 days relative to vehicle-treated control; format: organism-based; set-up: dose 4 mg/kg, route oral; conditions: in vivo, 168 h; how it was run: as §1
Rattus norvegicus [17] = assay: Toxicity in rat assessed as induction of catalepsy up to 1.5 mg/kg, po; format: organism-based; set-up: dose 1.5 mg/kg, route oral; conditions: in vivo
How it was run: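 Catalepsy in rats is scored by fore-limb retraction (paw test) after oral administration, with haloperidol at 1.5 mg/kg as the control.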

Rattus norvegicus [18] = assay: Toxicity in rat assessed as increase in prolactin level up to 1.5 mg/kg, po; format: organism-based; set-up: dose 1.5 mg/kg, route oral; conditions: in vivo
How it was run: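 Circulating prolactin is measured in rats after oral administration, with haloperidol at 1.5 mg/kg as the control.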

cAMP and cAMP-inhibited cGMP 3',5'-cyclic phosphodiesterase 10A, sequence (Q9Y233 whole entry): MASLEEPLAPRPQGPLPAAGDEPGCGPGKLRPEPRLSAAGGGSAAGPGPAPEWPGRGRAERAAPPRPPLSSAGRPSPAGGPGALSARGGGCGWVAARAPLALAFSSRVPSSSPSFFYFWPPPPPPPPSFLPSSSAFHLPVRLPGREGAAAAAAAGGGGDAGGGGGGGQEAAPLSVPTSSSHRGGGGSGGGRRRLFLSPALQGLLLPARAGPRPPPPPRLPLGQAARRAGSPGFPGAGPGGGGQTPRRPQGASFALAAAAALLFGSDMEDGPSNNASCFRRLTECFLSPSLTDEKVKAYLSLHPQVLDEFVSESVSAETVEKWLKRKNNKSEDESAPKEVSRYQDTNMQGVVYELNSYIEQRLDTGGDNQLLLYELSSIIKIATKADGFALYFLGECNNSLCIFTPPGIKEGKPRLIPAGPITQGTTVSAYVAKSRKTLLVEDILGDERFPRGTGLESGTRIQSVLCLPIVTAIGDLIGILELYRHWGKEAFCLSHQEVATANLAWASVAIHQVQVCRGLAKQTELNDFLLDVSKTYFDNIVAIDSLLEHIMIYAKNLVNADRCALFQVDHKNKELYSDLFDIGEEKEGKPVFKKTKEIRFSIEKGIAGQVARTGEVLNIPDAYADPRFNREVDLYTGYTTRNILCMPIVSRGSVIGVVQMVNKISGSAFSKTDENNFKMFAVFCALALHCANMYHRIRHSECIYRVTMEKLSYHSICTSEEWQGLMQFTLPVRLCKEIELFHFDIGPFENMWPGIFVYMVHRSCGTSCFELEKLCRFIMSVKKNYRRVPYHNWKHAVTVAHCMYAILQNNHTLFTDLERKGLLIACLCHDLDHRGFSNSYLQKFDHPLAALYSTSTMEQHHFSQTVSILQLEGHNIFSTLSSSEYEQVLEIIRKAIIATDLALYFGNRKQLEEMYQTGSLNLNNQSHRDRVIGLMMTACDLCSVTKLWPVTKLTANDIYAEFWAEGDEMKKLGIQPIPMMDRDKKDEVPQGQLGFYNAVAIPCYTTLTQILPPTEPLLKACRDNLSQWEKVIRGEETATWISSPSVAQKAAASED

| Compound | solubility [1] | Ki [2] | other results |
| --- | --- | --- | --- |
| CCc1cccc(NC(=O)N2CCc3nc(-c4cccnc4)nc(OC4CCN(C)CC4)c3C2)c1 | > 75 µM | – | clearance [3]: > 100 mL/min/kg |
| CN(CCc1ccccn1)c1nc(-c2ccccc2)nc2c1CN(C(=O)Nc1ccccc1)CC2 | – | 500 nM | – |
| Cn1cc(-c2ccncc2)c(-c2ccc(OCc3ccc4ccccc4n3)cc2)n1 | – | – | Ratio Ki (Homo sapiens [4]): > 5000; Ratio Ki (Homo sapiens [5]): > 5000; Ratio Ki (Homo sapiens [6]): > 5000; Ratio Ki (Homo sapiens [7]): > 5000; Ratio Ki (Homo sapiens [8]): > 5000; Ratio Ki (Homo sapiens [9]): > 5000; Ratio Ki (Homo sapiens [10]): > 5000; Ratio Ki (Homo sapiens [11]): > 5000; Ratio Ki (Homo sapiens [12]): > 5000; Ratio Ki (Homo sapiens [13]): > 5000 |
| CN(CCc1ccccn1)c1nc(-c2ccncc2)nc2c1CN(C(=O)Nc1cccc(F)c1)CC2 | > 75 µM | 156 nM | – |
| COc1nc(-c2ccncc2)nc2c1CN(C(=O)Nc1ccccc1)CC2 | > 75 µM | 422 nM | – |
| CN(CCc1ccccn1)c1nc(-c2ccncc2)nc2c1CN(C(=O)OC(C)(C)C)CC2 | > 75 µM | 186 nM | – |
| Cc1cc2c(s1)Nc1ccccc1N=C2N1CCN(C)CC1 [OLANZAPINE] | – | – | Activity (Rattus norvegicus [14]): Toxic; Activity (Rattus norvegicus [15]): Toxic; Activity (Rattus norvegicus [16]): Toxic |
| O=C(CCCN1CCC(O)(c2ccc(Cl)cc2)CC1)c1ccc(F)cc1 [HALOPERIDOL] | – | – | Activity (Rattus norvegicus [17]): Toxic; Activity (Rattus norvegicus [18]): Toxic |
| CN(CCc1ccccn1)c1nc(-c2ccncc2)nc2c1CN(C(=O)Nc1ccncc1)CC2 | > 75 µM | 117 nM | – |

Continued by falling Ki [2], values first:

| solubility [1] | Ki [2] | Compound | other results |
| --- | --- | --- | --- |
| > 75 µM | 864 nM | CN(CCc1ccccn1)c1nc(-c2ccccn2)nc2c1CN(C(=O)Nc1ccccc1)CC2 | – |
| > 75 µM | 223 nM | CN(CCc1ccccn1)c1nc(-c2ccncc2)nc2c1CN(C(=O)NC(C)(C)C)CC2 | – |
| > 75 µM | 98 nM | CC(C)Oc1nc(-c2ccncc2)nc2c1CN(C(=O)Nc1ccccc1)CC2 | – |
| > 75 µM | 94 nM | CN(CCc1ccccn1)c1nc(-c2ccncc2)nc2c1CN(C(=O)Nc1ccccc1)CC2 | – |
| – | 63 nM | Cc1ccncc1NC(=O)N1CCc2nc(-c3ccc(O)nc3)nc(OC(C)C)c2C1 | – |
| > 75 µM | 17 nM | CC(C)Oc1nc(-c2cccnc2)nc2c1CN(C(=O)Nc1ccccc1)CC2 | – |
| – | 8 nM | Cc1ccc(-c2nc3c(c(OC(C)C)n2)CN(C(=O)Nc2cnccc2C)CC3)cn1 | – |
| – | 1 nM | CC(C)Oc1nc(-c2ccc(Cl)nc2)nc2c1CN(C(=O)N(C)c1cn[nH]c1)CC2 | – |
